Assay results as given in ChEMBL document CHEMBL1772977, “Synthesis and biological evaluation of novel 4-benzylpiperazine ligands for sigma-1 receptor imaging” (Bioorg Med Chem, 2011).

Legend:
Assay type in all cases: ADME, organism-based
Lung [1] = assay: Biodistribution in ICR mouse lung at 1 uCi, iv after 60 mins postinjection; settings: in vivo, 1 h
Method in brief: (§1)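 Female ICR mice (18–22 g, n = 5) received HPLC-purified radiotracer by tail vein (0.1 mL). They were killed by cervical fracture at the stated times. Blood and organs were removed, weighed and gamma-counted. Uptake expressed as percent injected dose per gram of tissue (%ID/g), given as mean with SD.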

Lung [2] = assay: Biodistribution in ICR mouse lung at 1 uCi, iv after 120 mins postinjection; settings: in vivo, 2 h; method in brief: as §1
Lung [3] = assay: Biodistribution in ICR mouse lung at 1 uCi, iv after 240 mins postinjection; settings: in vivo, 4 h; method in brief: as §1
Kidney [4] = assay: Biodistribution in ICR mouse kidney at 1 uCi, iv after 15 mins postinjection; settings: in vivo, 0.25 h; method in brief: as §1
Kidney [5] = assay: Biodistribution in ICR mouse kidney at 1 uCi, iv after 30 mins postinjection; settings: in vivo, 0.5 h; method in brief: as §1
Kidney [6] = assay: Biodistribution in ICR mouse kidney at 1 uCi, iv after 60 mins postinjection; settings: in vivo, 1 h; method in brief: as §1
Kidney [7] = assay: Biodistribution in ICR mouse kidney at 1 uCi, iv after 120 mins postinjection; settings: in vivo, 2 h; method in brief: as §1
Kidney [8] = assay: Biodistribution in ICR mouse kidney at 1 uCi, iv after 240 mins postinjection; settings: in vivo, 4 h; method in brief: as §1
Thyroid gland [9] = assay: Biodistribution in ICR mouse thyroid at 1 uCi, iv after 15 mins postinjection; settings: in vivo, 0.25 h
Method in brief: (§2)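 Female ICR mice (18–22 g, n = 5) received HPLC-purified radioiodinated tracer by tail vein (0.1 mL, 1 µCi). They were killed by cervical fracture at 15, 30, 60, 120 or 240 min post-injection. Blood and organs were removed, weighed and gamma-counted. Uptake is expressed as %ID/g, mean ± SD, n = 4–5.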

Thyroid gland [10] = assay: Biodistribution in ICR mouse thyroid at 1 uCi, iv after 30 mins postinjection; settings: in vivo, 0.5 h; method in brief: as §2
Thyroid gland [11] = assay: Biodistribution in ICR mouse thyroid at 1 uCi, iv after 60 mins postinjection; settings: in vivo, 1 h; method in brief: as §2
Thyroid gland [12] = assay: Biodistribution in ICR mouse thyroid at 1 uCi, iv after 120 mins postinjection; settings: in vivo, 2 h; method in brief: as §2
Thyroid gland [13] = assay: Biodistribution in ICR mouse thyroid at 1 uCi, iv after 240 mins postinjection; settings: in vivo, 4 h; method in brief: as §2
Stomach [14] = assay: Biodistribution in ICR mouse stomach at 1 uCi, iv measured per organ after 15 mins postinjection; settings: in vivo, 0.25 h
Stomach [15] = assay: Biodistribution in ICR mouse stomach at 1 uCi, iv measured per organ after 30 mins postinjection; settings: in vivo, 0.5 h
Stomach [16] = assay: Biodistribution in ICR mouse stomach at 1 uCi, iv measured per organ after 60 mins postinjection; settings: in vivo, 1 h; method in brief: as §2
Stomach [17] = assay: Biodistribution in ICR mouse stomach at 1 uCi, iv measured per organ after 120 mins postinjection; settings: in vivo, 2 h
Stomach [18] = assay: Biodistribution in ICR mouse stomach at 1 uCi, iv measured per organ after 240 mins postinjection; settings: in vivo, 4 h
Muscle tissue [19] = assay: Biodistribution in ICR mouse muscle at 1 uCi, iv after 15 mins postinjection; settings: in vivo, 0.25 h; method in brief: as §1
Muscle tissue [20] = assay: Biodistribution in ICR mouse muscle at 1 uCi, iv after 30 mins postinjection; settings: in vivo, 0.5 h; method in brief: as §1
Muscle tissue [21] = assay: Biodistribution in ICR mouse muscle at 1 uCi, iv after 60 mins postinjection; settings: in vivo, 1 h; method in brief: as §1
Muscle tissue [22] = assay: Biodistribution in ICR mouse muscle at 1 uCi, iv after 120 mins postinjection; settings: in vivo, 2 h; method in brief: as §1
Muscle tissue [23] = assay: Biodistribution in ICR mouse muscle at 1 uCi, iv after 240 mins postinjection; settings: in vivo, 4 h; method in brief: as §1
Mus musculus [24] = assay: Biodistribution in ICR mouse small intestine at 1 uCi, iv after 15 mins postinjection; settings: in vivo, 0.25 h; method in brief: as §1
Mus musculus [25] = assay: Biodistribution in ICR mouse small intestine at 1 uCi, iv after 30 mins postinjection; settings: in vivo, 0.5 h; method in brief: as §1
Mus musculus [26] = assay: Biodistribution in ICR mouse small intestine at 1 uCi, iv after 60 mins postinjection; settings: in vivo, 1 h; method in brief: as §1
Mus musculus [27] = assay: Biodistribution in ICR mouse small intestine at 1 uCi, iv after 120 mins postinjection; settings: in vivo, 2 h; method in brief: as §1
Mus musculus [28] = assay: Biodistribution in ICR mouse small intestine at 1 uCi, iv after 240 mins postinjection; settings: in vivo, 4 h; method in brief: as §1

[125I]c1ccc(CN2CCN(Cc3ccc4c(c3)OCO4)CC2)cc1
Drug uptake (Lung [1]): 6.29 % ID/g
Drug uptake (Lung [2]): 4.91 % ID/g
Drug uptake (Lung [3]): 2.69 % ID/g
Drug uptake (Kidney [4]): 12.72 % ID/g
Drug uptake (Kidney [5]): 9.65 % ID/g
Drug uptake (Kidney [6]): 8.73 % ID/g
Drug uptake (Kidney [7]): 7.82 % ID/g
Drug uptake (Kidney [8]): 6.89 % ID/g
Drug uptake (Thyroid gland [9]): 6.55 % ID/g
Drug uptake (Thyroid gland [10]): 2.3 % ID/g
Drug uptake (Thyroid gland [11]): 1.53 % ID/g
Drug uptake (Thyroid gland [12]): 1.4 % ID/g
Drug uptake (Thyroid gland [13]): 1.22 % ID/g
Drug uptake (Stomach [14]): 2.32 %ID
Drug uptake (Stomach [15]): 2.12 %ID
Drug uptake (Stomach [16]): 1.78 %ID
Drug uptake (Stomach [17]): 2.54 %ID
Drug uptake (Stomach [18]): 1.68 %ID
Drug uptake (Muscle tissue [19]): 2.35 % ID/g
Drug uptake (Muscle tissue [20]): 1.78 % ID/g
Drug uptake (Muscle tissue [21]): 1.5 % ID/g
Drug uptake (Muscle tissue [22]): 1.06 % ID/g
Drug uptake (Muscle tissue [23]): 0.72 % ID/g
Drug uptake (Mus musculus [24]): 5.77 % ID/g
Drug uptake (Mus musculus [25]): 10.21 % ID/g
Drug uptake (Mus musculus [26]): 7.45 % ID/g
Drug uptake (Mus musculus [27]): 10.73 % ID/g
Drug uptake (Mus musculus [28]): 10.95 % ID/g
